An excerpt weighted towards active compounds, which were near 2.6% of everything screened.
PolyA inhibitor: blocks polyadenylation in yeast reporter cells. 300,000 compounds, 0.02% hits. AID 1875. S. cerevisiae SKY197-pL101 polyadenylation reporter, beta-gal luminescence; efflux-impaired pdr1/pdr3 knockout yeast; score 100 = 6 SD above DMSO. activity score, % at 12 µM;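 active = lowest replicate activity score at least 50, where 100 means six control SD above control mean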;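 also: yeast exposed to compound for 9 h at 30 °C; higher score means more reporter readthrough which indicates perturbed polyadenylation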
procasp3 activ: procaspase-3 (human) activation. recombinant procaspase-3 D3A, Ac-DEVD-pNA absorbance 405 nm. activation, % at 8.5 µM. 330,000 compounds, 0.11% hits;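 active = activation above the mean of all tested compounds plus 3 SD, cut at about 21% in these data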;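 also: 0% = DMSO alone and 100% = DMSO wells spiked with extra 5 µM PC-3 D3A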
Target sequence (P42574 whole entry D9A/D28A/D175A): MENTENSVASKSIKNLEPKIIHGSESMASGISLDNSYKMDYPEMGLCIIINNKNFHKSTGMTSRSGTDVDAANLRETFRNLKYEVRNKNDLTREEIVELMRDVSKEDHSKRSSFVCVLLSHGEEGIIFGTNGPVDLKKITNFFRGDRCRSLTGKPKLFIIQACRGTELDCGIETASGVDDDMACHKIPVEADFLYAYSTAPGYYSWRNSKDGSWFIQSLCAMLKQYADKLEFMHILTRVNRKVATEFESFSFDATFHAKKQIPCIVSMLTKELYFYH
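Test system: Procaspase-3 D3A mutant; medium: Zinc-free HEPES/NaCl buffer with 0.01% Triton X-100 at pH 7.4; reagent: DEVD-pNA substrate; doses: one concentration, 8.5 µM nominal, 0.8% DMSO; times: 1 h preincubation plus 2 h reaction at 25 °C; signal: Epi-absorbance at 405 nm of released p-nitroaniline, 0 and 120 min; replicates: singlicate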
procasp7 counter: counter-screen: procaspase-7 (human) activation; P55210; recombinant procaspase-7, Ac-DEVD-pNA absorbance 405 nm; D23A/D198A/D206A triple mutant, cannot self-cleave; scale: DMSO 0, 5 µM enzyme 100; activation, % at 8.5 µM; 330,000 compounds, 0.093% hits; AID 463210;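 active = percent activation above the screen-wide mean plus 3 SD, cut at about 25% in these data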
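Replicates: singlicate. Assay system: Procaspase-7 triple mutant (PC-7 D3A). Signal: 405 nm absorbance of p-nitroaniline. Times: 1 h preincubation, 2 h reaction. Buffer or medium: Zinc-free HEPES pH 7.4 with 300 mM NaCl, 0.01% Triton X-100. Also added: DEVD-pNA substrate. Benchmarks: DMSO wells as 0%, DMSO with 5 µM added PC-7 as 100%.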
AHR activator: activators of human aryl hydrocarbon receptor | AID 2796 | activation, % at 5 µM | AHR-responsive luciferase reporter cells, luminescence | P35869 | 320,000 compounds, 2.5% hits; in the data active = activation above about 47%;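 also: 0% = vehicle wells and 100% = reference agonist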
AHR act cf: confirmation of human aryl hydrocarbon receptor activators | shares compounds with AHR activator | human cells, AHR-responsive luciferase reporter, luminescence | activation, % at 9 µM | 2,300 compounds, 87% hits | AID 2845; in the data active = activation above about 49%;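 also: HepG2 hepatoma cells carrying a DRE-driven firefly luciferase reporter; 0% = vehicle wells and 100% = reference agonist wells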
PXR counter: counter-screen for AHR activators: human PXR activators. shares compounds with AHR activator. 2,300 compounds, 88% hits. AID 434939. cell-based PXR reporter, luciferase luminescence. activation, % at 11.6 µM; in the data active = activation above about 11%;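 also: human hepatoma DPX-2 cells expressing full-length human PXR; 0% = DMSO and 100% = reference agonist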
Target sequence (O75469 whole entry, looked up): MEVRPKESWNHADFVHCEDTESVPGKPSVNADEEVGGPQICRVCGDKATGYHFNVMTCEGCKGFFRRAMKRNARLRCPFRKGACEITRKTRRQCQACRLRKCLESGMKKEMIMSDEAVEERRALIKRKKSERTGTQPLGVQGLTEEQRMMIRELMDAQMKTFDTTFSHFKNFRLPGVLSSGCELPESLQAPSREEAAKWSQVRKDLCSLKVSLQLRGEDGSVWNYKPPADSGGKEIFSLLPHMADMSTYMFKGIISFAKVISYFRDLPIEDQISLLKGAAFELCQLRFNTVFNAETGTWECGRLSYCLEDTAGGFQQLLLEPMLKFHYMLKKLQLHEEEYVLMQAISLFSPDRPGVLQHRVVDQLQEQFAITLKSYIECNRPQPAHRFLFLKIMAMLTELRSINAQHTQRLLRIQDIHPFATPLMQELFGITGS
Starred values were filed as active, the others as inactive; / = no result shown.

SMILES	PolyA inhibitor	procasp3 activ	procasp7 counter	AHR activator	AHR act cf	PXR counter
CC(=O)Nc1cc2c(=O)n(Cc3ccccc3)c(C)nc2cc1N1CCOCC1	-9.3	7.3	3.4	23.2	/	/
O=C(c1cccc(S(=O)(=O)N2CCN(c3ccc(F)cc3)CC2)c1)N1CCCC(C(F)(F)F)C1 (stereo not given)	-19.6	-9.1	3.6	-0.8	/	/
O=C(NCCc1ccc(Cl)cc1)c1ccc2ccccc2n1	-21.2	-3.3	4.2	9.5	/	/
CC(Oc1ccc(F)cc1)C(=O)Nc1cc(S(=O)(=O)N2CCOCC2)ccc1N1CCCCC1 (stereo not given)	11.1	-4.5	0.0	0.4	/	/
Cc1nn(-c2ccccc2)c2sc(C(=O)NC3CC3)cc12	-2.5	-3.9	-1.8	84.4*	79.6*	38.7*
CCOc1ccccc1NC(=O)CSc1nnc(CCC(=O)Nc2ccccc2F)n1C	3.5	0.7	-7.9	8.8	/	/
NNc1nc2c(-c3ccc(F)cc3)nnn2c2ccccc12	-5.6	-6.4	-18.8	101.6*	128.4*	35.4*
Cc1nnc(NC(=O)CN2CCN(Cc3ccc(F)cc3Cl)CC2)s1	-0.1	-0.7	-3.9	-2.0	/	/
N#Cc1c(-c2cccs2)cc(-c2ccccn2)nc1N	-19.9	-13.6	-2.2	79.9*	98.4*	23.1*
COc1ccc(C2CC(c3cccs3)=NN2C(=O)CSc2nc3ccccc3s2)cc1 (stereo not given)	-5.5	-10.8	1.5	41.0	/	/
CSC(=NC#N)N1CCN(c2cccc(Cl)c2)CC1	9.5	1.7	15.2	114.6*	6.9	41.1*
Cc1ccc(C(=O)Nc2ccc3c(c2)OCO3)cc1S(=O)(=O)N1CCCC1	-0.1	-3.0	-10.9	82.0*	70.1*	218.1*
CN(CC(=O)Nc1c(Cl)cccc1Cl)C(=O)c1cccc(-n2cccc2)c1	-5.0	2.2	0.8	0.1	/	/
O=C(C[n+]1cc2ccccc2c2ccccc21)c1ccccc1	8.8	-9.4	-8.8	87.1*	93.3*	55.3*
CCC1=NN=C(c2ccc(F)cc2)C(c2c[nH]c3ccccc23)N1O (stereo not given)	-4.9	-3.4	-3.0	86.7*	78.5*	19.9*
Cc1cc(NCCCn2ccnc2)n2nc(-c3ccc(Cl)cc3)cc2n1	11.9	-2.0	-3.5	134.5*	110.1*	17.9*
Cc1nc(N)sc1-c1csc(Nc2ccc(Cl)cn2)n1	1.6	-4.0	-13.5	76.2*	/	/
CCc1ccc(N=Nc2ccc(O)c3[nH]cnc23)cc1	/	5.6	-14.5	100.9*	92.9*	10.6*
Nc1cccnc1Sc1ccc([N+](=O)[O-])cn1	8.6	/	/	/	/	/
CC(=O)c1ccc(OCCn2c(SCC(=O)O)nc3ccccc32)cc1	11.6	/	/	/	/	/
Cc1cc(/C=C2\NC(=S)NC2=O)c(C)n1-c1cccnc1	9.4	8.2	0.6	99.8*	59.2*	32.8*
CC(C)/C=N/Nc1nc(-c2ccc(Br)cc2)cs1	-18.9	5.1	6.9	140.6*	16.5	18.1*
Cc1ccc(S(=O)(=O)N2CCCC(C(=O)NCCc3ccccc3)C2)cc1 (stereo not given)	5.0	4.3	-8.6	0.2	/	/
COc1cccc2sc3cc(NCc4ccc(C)o4)ccc3c(=O)c12	/	-16.9	-17.0	95.7*	95.2*	54.8*
COc1cc(Cl)ccc1OCc1cc(C(=O)NCc2cc(C(C)C)no2)no1	12.2	7.6	4.1	114.6*	105.3*	45.2*
SMILES	PolyA inhibitor	procasp3 activ	procasp7 counter	AHR activator	AHR act cf	PXR counter
N#Cc1c(-c2ccc(Br)cc2)cc(-c2cccnc2)nc1N	-2.6	-1.2	1.0	93.1*	72.8*	18.3*
CCCCCNc1nc(-c2ccccc2)nc(-n2ccnc2)n1	-2.3	3.0	9.5	12.8	/	/
Cc1ccnc(Nc2nc(-c3ccc(Cl)cc3)cs2)c1	13.8	-6.5	-2.3	136.7*	96.5*	32.4*
Cc1csc(=NC(=O)c2ccccc2)n1Cc1ccco1	-27.3	0.6	-9.0	3.9	/	/
O=[N+]([O-])c1cccc(-c2cc3ccccc3[nH]2)c1	-37.2	5.7	1.4	83.8*	133.5*	14.5*
N#Cc1c(-c2cccs2)cc(-c2cccnc2)nc1N	-15.1	-4.2	-6.7	101.7*	129.5*	27.8*
Cc1ccc(NC2CCCN(C(=O)CCC3=NNC(=O)CC3)C2)cc1C (stereo not given)	3.8	-5.0	-5.8	7.6	/	/
Nc1nc(SCC(=O)Nc2ccc(Cl)cn2)n[nH]1	30.1	0.2	-2.7	1.7	/	/
Cc1nn(-c2ccccc2)c(Cl)c1C(=O)NNC(=O)c1ccccc1O	/	8.9	1.8	45.9	/	/
COc1ccc(Cl)cc1C(=O)Nc1ccc2c(c1)OCO2	-18.3	4.0	1.9	91.9*	104.9*	81.1*
COc1ccc(NC(=O)c2ccco2)cc1NC(=O)c1ccc(C)cc1	-1.5	-7.3	-2.6	92.5*	105.9*	13.1*
c1ccc2c(c1)oc1c(Nc3ccc4c(c3)OCCO4)ncnc12	-25.4	-4.8	2.7	95.3*	109.7*	18.6*
C=CCNc1nc2ccccc2c(=O)[nH]1	11.5	0.0	-11.2	94.2*	8.4	8.7
Cc1ccc(N(C)S(=O)(=O)c2cc3c(cc2C)NC(=O)CO3)cc1	0.5	-2.1	1.6	0.1	/	/
O=C(Cn1c(=O)oc2cccnc21)Nc1ccccc1Oc1ccc(Cl)cc1Cl	-12.1	-5.6	0.0	-1.7	/	/
O=C(C[n+]1cccc2ccccc21)c1ccccc1	-10.7	-5.2	-0.6	33.6	/	/
COc1cccc(/C=C/c2ccc3cccc(O)c3n2)c1	-20.9	5.1	-5.5	83.1*	120.2*	21.7*
Fc1ccc(Nc2nc(N3CCOCC3)c3ccccc3n2)cc1	-10.7	-6.6	5.3	16.5	/	/
C=CCn1cccc(C(=O)Nc2ccc(N(C)C)cc2)c1=O	-2.7	-6.0	3.8	15.0	/	/
CN(CC(=O)N(C)CC(=O)Nc1c(Cl)cccc1Cl)Cc1ccccc1F	/	-2.0	-0.9	4.6	/	/
O=C(Nc1ccncc1)C1CCN(S(=O)(=O)c2ccccc2C(F)(F)F)CC1	-8.9	-7.2	3.6	7.8	/	/
CCCc1cc(=O)n2[nH]c(-c3ccc(Br)cc3)cc2n1	-1.7	7.1	-0.3	104.0*	110.3*	47.1*
COc1ccc(-c2nc3ccccc3c(=O)[nH]2)cc1	-14.5	1.0	-7.5	110.1*	105.9*	23.0*
COc1ccc(C(=O)Nc2c(O)ccc3ccccc23)cc1	-7.6	-4.4	-8.6	79.4*	66.7*	8.1
O=[N+]([O-])c1ccc(CSc2nc3ncc(Br)cc3[nH]2)cc1	5.5	-0.1	-6.6	8.7	/	/
Fc1ccccc1CNc1nc(-c2cccnc2)nc2ccccc12	-8.2	-6.1	1.3	84.5*	23.6	102.7*
COC(=O)c1ccccc1N(C)S(=O)(=O)c1cc2c3c(c1)CCC(=O)N3CCC2	9.8	6.1	4.6	-0.3	/	/
Cn1ccsc1=NC(=O)c1ccc(OC(F)(F)F)cc1	1.4	-3.5	5.3	98.0*	109.1*	23.8*
